Measured values published in ChEMBL document CHEMBL1158541, “Water-soluble PDE4 inhibitors for the treatment of dry eye” (Bioorg Med Chem Lett, 2010).
pIC50: −log10 of the molar value. Converted amounts (≈) assume the structure as drawn. The source made the active and inactive calls. No cut-off for these calls is given here.

Tests used:
[1] = biological target: 3',5'-cyclic-AMP phosphodiesterase 4B (Homo sapiens, UniProt Q07343); experiment: Inhibition of human His6-tagged PDE4B (152-487) expressed in Escherichia coli BL21 (DE3) after 1 hr
3',5'-cyclic-AMP phosphodiesterase 4B, sequence (Q07343 whole entry): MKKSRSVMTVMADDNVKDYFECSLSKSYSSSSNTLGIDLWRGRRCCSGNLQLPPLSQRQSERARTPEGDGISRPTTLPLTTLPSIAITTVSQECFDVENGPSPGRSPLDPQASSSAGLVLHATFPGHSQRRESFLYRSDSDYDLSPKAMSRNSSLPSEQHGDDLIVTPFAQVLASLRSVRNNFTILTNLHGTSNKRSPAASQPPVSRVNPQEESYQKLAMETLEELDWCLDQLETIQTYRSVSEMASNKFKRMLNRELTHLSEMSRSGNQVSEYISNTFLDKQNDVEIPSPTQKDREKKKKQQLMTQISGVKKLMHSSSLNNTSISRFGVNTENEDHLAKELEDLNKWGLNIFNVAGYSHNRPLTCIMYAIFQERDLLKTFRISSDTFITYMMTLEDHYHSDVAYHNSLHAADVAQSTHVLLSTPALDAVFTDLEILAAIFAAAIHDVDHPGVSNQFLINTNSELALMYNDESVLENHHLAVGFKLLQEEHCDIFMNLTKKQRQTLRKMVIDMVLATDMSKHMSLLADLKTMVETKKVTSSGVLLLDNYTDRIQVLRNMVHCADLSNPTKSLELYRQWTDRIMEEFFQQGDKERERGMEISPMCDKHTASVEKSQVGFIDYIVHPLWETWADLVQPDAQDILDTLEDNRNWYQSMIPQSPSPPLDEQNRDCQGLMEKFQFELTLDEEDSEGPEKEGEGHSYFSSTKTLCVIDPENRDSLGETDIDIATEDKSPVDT

[2] = Inhibition of PDE4 expressed in HEK293 cells coexpressing cyclic nucleotide gated ion channel mutant assessed as inhibition of NECA-induced cAMP production treated 15 mins before NECA challenge measured after 45 mins by FLIPR assay; type: cell-based
HEK293 = experiment: Inhibition of PDE4 expressed in HEK293 cells coexpressing cyclic nucleotide gated ion channel mutant assessed as inhibition of NECA-induced cAMP production at 70 uM treated 15 mins before NECA challenge measured after 45 mins by FLIPR assay; type: cell-based
[3] = Solubility in 0.1 M phosphate buffer at pH 7.4 by shake-flask method; type: physicochemical
Outline: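 Shake-flask solubility in 0.1 M phosphate buffer, pH 7.4.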

[4] = Solubility in water; type: physicochemical
Oryctolagus cuniculus [5] = organism: Oryctolagus cuniculus; experiment: Antiinflammatory activity in rabbit assessed as inhibition of lacrimal gland inflammation-induced dry eye at 0.001 to 10 ug/ml bid for 4 days; type: functional, organism-based; details: Lachrymal gland, 0.01 to 10 ug/ml, in the assay text read “0.01 to 10 ug/ml” for “0.001 to 10 ug/ml”
Outline: (§1)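 Rabbit dry eye induced by lacrimal gland inflammation. Compound given topically b.i.d. for 4 days. Read-out is corneal staining, scored as percent inhibition versus vehicle, with dexamethasone (100 µg/mL) as positive control. Statistics by ANOVA with Dunnett's post-test.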

Rattus norvegicus [6] = experiment: Induction of tear secretion in rat at 10 ug/ml by topical administration after 10 mins by phenol red thread test; type: functional, organism-based
Outline: (§2)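 Rats received compound topically, and tear secretion was measured 10 min later by phenol red thread test. Percent increase is relative to untreated animals, and significance is versus saline by ANOVA with Dunnett's post-test. Positive control was isoproterenol (10 µg/mL).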

Rattus norvegicus [7] = experiment: Induction of tear secretion in rat at 100 ug/ml by topical administration after 10 mins by phenol red thread test; type: functional, organism-based; outline: as §2
Oryctolagus cuniculus [8] = organism: Oryctolagus cuniculus; experiment: Antiinflammatory activity in rabbit assessed as inhibition of lacrimal gland inflammation-induced dry eye at 10 ng/ml to 10 ug/ml bid for 4 days; type: functional, organism-based; details: Lachrymal gland; outline: as §1

Row | pIC50 [1] | pIC50 [2] | solubility thermodynamic [3] [µg/mL] | Structure (SMILES) | also measured
1 | < 4.52 | < 4.52 | – | COc1ccc2c(c1OC1CCCC1)OCCC2Nc1c(Cl)cncc1Cl (stereo not given) | –
2 | 6.30 | – | – | COc1ccc2c(Nc3c(Cl)cncc3Cl)nccc2c1OC1CCCC1 | inhibition (HEK293): inactive
3 | 8.30 | 6.74 | – | COc1ccc2c(Nc3c(Cl)cncc3Cl)cc(=O)oc2c1OCCCCCCN(C)C | –
4 | 8.70 | 6.92 | 1400 (≈ 2910 µM) | COc1ccc2c(Nc3c(Cl)cncc3Cl)cc(=O)oc2c1OCCCCCCC(=O)O | solubility [4]: 1400 µg/mL (≈ 2910 µM)
5 | 8.52 | 6.82 | – | COc1ccc2c(Nc3c(Cl)cncc3Cl)cc(=O)oc2c1OCCCCCCCN(C)C | –
6 | 4.80 | < 4.52 | – | COc1ccc2c(Nc3c(Cl)cncc3Cl)coc2c1OC1CCCC1 | –
7 | 8.70 | 7.40 | 300 (≈ 606 µM) | COc1ccc2c(Nc3c(Cl)cncc3Cl)cc(=O)oc2c1OCCCCCCCC(=O)O | –
8 | 6.40 | 5.96 | – | COc1ccc2c(Nc3c(Cl)cncc3Cl)nncc2c1OC1CCCC1 | –
9 | 7.68 | 6.18 | 60 (≈ 129 µM) | COc1ccc2c(Nc3c(Cl)cncc3Cl)cc(=O)oc2c1OCCCCCN(C)C | –
10 | 7.77 | 6.55 | 900 (≈ 1930 µM) | COc1ccc2c(Nc3c(Cl)cncc3Cl)cc(=O)oc2c1OCCCCCC(=O)O | solubility [4]: 900 µg/mL (≈ 1930 µM)
11 | 9.00 | 7.52 | 300 (≈ 589 µM) | COc1ccc2c(Nc3c(Cl)cncc3Cl)cc(=O)oc2c1OCCCCCCCCC(=O)O | –
12 | 8.70 | 6.82 | – | COc1ccc2c(Nc3c(Cl)cncc3Cl)cc(=O)oc2c1OCCCCCCCCN(C)C | –
13 | 7.10 | 6.05 | – | COc1ccc2c(Nc3c(Cl)cncc3Cl)cc(=O)oc2c1OCCCC(=O)O | –
14 | 5.64 | 5.00 | – | COc1ccc2c(Nc3c(Cl)cncc3Cl)ncnc2c1OC1CCCC1 | –
15 | 5.93 | 5.27 | – | COc1ccc2c(Nc3c(Cl)cncc3Cl)cc(=O)oc2c1OCC(=O)O | –
16 | 7.37 | 6.14 | 500 (≈ 1100 µM) | COc1ccc2c(Nc3c(Cl)cncc3Cl)cc(=O)oc2c1OCCCCC(=O)O | –
17 | – | 7.55 | 0.3 (≈ 0.712 µM) | COc1ccc2c(Nc3c(Cl)cncc3Cl)cc(=O)oc2c1OC1CCCC1 | –
18 | 7.35 | 5.74 | 1800 (≈ 3980 µM) | COc1ccc2c(Nc3c(Cl)cncc3Cl)cc(=O)oc2c1OCCCCN(C)C | Activity (Oryctolagus cuniculus [5]): Active; Activity (Rattus norvegicus [6]): Active; Activity (Rattus norvegicus [7]): Active; Activity (Oryctolagus cuniculus [8]): Active
19 | – | 9.00 | – | O=C(Nc1c(Cl)cncc1Cl)c1ccc(OC(F)F)c(OCC2CC2)c1 [ROFLUMILAST] | –
20 | 5.48 | 5.09 | – | COc1ccc2c(Nc3c(Cl)cncc3Cl)ccnc2c1OC1CCCC1 | –
21 | 6.17 | < 4.52 | – | COc1ccc2c(Nc3c(Cl)cncc3Cl)cc(=O)oc2c1OCCCN(C)C | –

Row | Structure (SMILES) | pIC50 [1] | pIC50 [2] | solubility thermodynamic [3] [µg/mL] | also measured
22 | COc1ccc(C(=O)Nc2c(Cl)cncc2Cl)cc1OC1CCCC1 | – | 7.89 | – | –
